# ChEMBL document CHEMBL1150672, “Chemical transformations on botryane skeleton. Effect on the cytotoxic activity” (J Nat Prod, 2003)
# Columns and labels:
# [1] = Cytotoxicity against human IMR90 cells after 24 hrs by MTT assay; type: cell-based, IMR-90; conditions: read-out: ID50
# In short: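 IMR-90 embryonic fibroblasts (ATCC) were grown in DMEM with 10% FCS and 1% glutamine at 37 °C, 5% CO2. Cells were plated at 4 or 8×10^3/well and attached overnight. They were treated 24 h, in duplicate, with compounds from methanol stocks diluted in medium, with a methanol blank. MTT (5 mg/mL stock) was added for 4 h, formazan dissolved in DMSO, and read at 550 nm.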
# [2] = Cytotoxicity against HUVEC after 24 hrs by MTT assay; type: cell-based; conditions: human, read-out: ID50
# In short: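 Primary HUVEC from newborns, grown in DMEM/medium 199 with 20% FCS, 10 mM HEPES, heparin and ECGS at 37 °C, 5% CO2. Cells were seeded at 4 or 8×10^3/well and attached overnight. Compounds were added from methanol solutions diluted in medium, with a methanol blank, for 24 h in duplicate. MTT (5 mg/mL stock) was added for 4 h, formazan dissolved in DMSO, and A550 read.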
# HT-1080 = assay: Cytotoxicity against human HT1080 cells after 24 hrs by MTT assay; type: functional; conditions: HT-1080, 24 h, read-out: ID50 (the source's name)
# In short: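 HT-1080 cells (ATCC) were kept in DMEM with 10% FCS, 1% glutamine and 1% vitamins at 37 °C, 5% CO2. Cells were seeded at 4 or 8×10^3/well and attached overnight, then exposed for 24 h in duplicate to methanol-dissolved compounds diluted in medium, with a methanol blank. MTT (5 mg/mL stock) was given for 4 h, formazan solubilized in DMSO, and absorbance read at 550 nm.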
# [3] = Cytotoxicity against human Hs 578T cells after 24 hrs by MTT assay; type: functional; conditions: read-out: ID50 (the source's name)
# In short: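 Hs578T cells (ATCC) were maintained in DMEM with 10% FCS, 1% glutamine and 10 μg/mL insulin. Cells were seeded at 4 or 8×10^3/well and allowed to adhere overnight at 37 °C. They were exposed 24 h, in duplicate, to compounds in methanol diluted with medium, with a methanol blank. MTT (5 mg/mL stock) was added for 4 h, formazan dissolved in DMSO, and A550 measured.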
# [4] = Cytotoxicity against human U87MG cells after 24 hrs by MTT assay; type: functional, U-87MG ATCC; conditions: U-87 MG, read-out: ID50 (the source's name)
# In short: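 U87-MG glioblastoma cells (ATCC) were grown in MEM with 10% FCS, 1% sodium pyruvate and 1% nonessential amino acids. Cells were seeded at 4 or 8×10^3/well and adhered overnight at 37 °C. They were exposed 24 h, in duplicate, to methanol-dissolved compounds diluted in medium, with a methanol blank. MTT (5 mg/mL stock) was added for 4 h, formazan dissolved in DMSO, and absorbance read at 550 nm.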
# MDA-MB-231 = assay: Cytotoxicity against human MDA-MB-231 cells after 24 hrs by MTT assay; type: functional; conditions: MDA-MB-231, 24 h, read-out: ID50 (the source's name)
# In short: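 MDA-MB-231 cells (ATCC) were cultured in Leibovitz's L-15 with 10% FCS. Cells were seeded at 4 or 8×10^3/well and attached overnight at 37 °C. Compounds dissolved in methanol and diluted in medium were added for 24 h in duplicate, with a methanol blank. MTT (5 mg/mL stock) was added for 4 h, formazan taken up in DMSO, and A550 recorded.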
SMILES,CC50 at 24 h [1],CC50 at 24 h [2],IC50 (HT-1080),IC50 [3],IC50 [4],IC50 (MDA-MB-231)
COC(=O)[C@H]1[C@H](C)C[C@H](OC(C)=O)[C@H]2C(C)(C)C[C@](C)(C(=O)OC)[C@@]12O [DIMETHYL BOTRYDIOATE],> 10 µg/mL,> 10 µg/mL,> 10 µg/mL,> 10 µg/mL,> 10 µg/mL,> 10 µg/mL
CC(=O)O[C@H]1C[C@@H](C)[C@H](CO)[C@@]2(O)[C@@H]1C(C)(C)C[C@]2(C)CO [BOTRYDIOL],> 10 µg/mL,> 10 µg/mL,> 10 µg/mL,> 10 µg/mL,> 10 µg/mL,> 10 µg/mL
CC(=O)O[C@H]1C[C@@H](C)[C@@H]2[C@@H](O)OC[C@@]3(C)CC(C)(C)[C@H]1[C@]23O [DIHYDROBOTRYDIAL],> 10 µg/mL,> 10 µg/mL,> 10 µg/mL,> 10 µg/mL,> 10 µg/mL,> 10 µg/mL
CC(=O)O[C@H]1C[C@@H](C)[C@@H]2COC(C)(C)OC[C@@]3(C)CC(C)(C)[C@H]1[C@]23O,> 10 µg/mL,> 10 µg/mL,> 10 µg/mL,> 10 µg/mL,> 10 µg/mL,> 10 µg/mL
C[C@@H]1C[C@H](O)[C@H]2C(C)(C)C[C@]3(C)COC[C@@H]1[C@@]23O,> 10 µg/mL,> 10 µg/mL,> 10 µg/mL,> 10 µg/mL,> 10 µg/mL,> 10 µg/mL
CC1(C)C[C@](C)(CO)c2c1ccc(CO)c2CO,> 10 µg/mL,> 10 µg/mL,> 10 µg/mL,> 10 µg/mL,> 10 µg/mL,> 10 µg/mL
COC(=O)[C@@]1(C)CC(C)(C)[C@H]2C1=C(C=O)[C@H](C)C[C@@H]2O [METHYL BOTRYENALOATE],> 10 µg/mL,> 10 µg/mL,> 10 µg/mL,> 10 µg/mL,> 10 µg/mL,> 10 µg/mL
CC(=O)O[C@H]1C[C@@H](C)[C@@H]2[C@@H](O)[C@H](O)[C@@]3(C)CC(C)(C)[C@H]1[C@]23O,> 10 µg/mL,> 10 µg/mL,> 10 µg/mL,> 10 µg/mL,> 10 µg/mL,> 10 µg/mL
COC(=O)[C@@]1(C)CC(C)(C)[C@@H]2[C@@H](OC(C)=O)C[C@@H](C)[C@H](C=O)[C@@]21O [METHYL ACETYLBOTRYALOATE],> 10 µg/mL,> 10 µg/mL,> 10 µg/mL,> 10 µg/mL,> 10 µg/mL,> 10 µg/mL
CC(=O)O[C@H]1C[C@@H](C)[C@H](C=O)[C@@]2(O)[C@@H]1C(C)(C)C[C@]2(C)C=O [BOTRYDIAL],10 µg/mL,1 µg/mL,1 µg/mL,1 µg/mL,1 µg/mL,1 µg/mL
CC(=O)O[C@H]1C[C@@H](C)[C@@H](C=O)[C@@]2(O)[C@@H]1C(C)(C)C[C@]2(C)C=O,10 µg/mL,10 µg/mL,10 µg/mL,5 µg/mL,5 µg/mL,1 µg/mL
CC(=O)O[C@H]1C[C@@H](C)[C@@H]2C(=O)OC[C@@]3(C)CC(C)(C)[C@H]1[C@]23O,> 10 µg/mL,> 10 µg/mL,> 10 µg/mL,> 10 µg/mL,> 10 µg/mL,> 10 µg/mL
CC(=O)O[C@H]1C[C@@H](C)[C@@H]2COC(=O)[C@@]3(C)CC(C)(C)[C@H]1[C@]23O,> 10 µg/mL,> 10 µg/mL,> 10 µg/mL,> 10 µg/mL,> 10 µg/mL,> 10 µg/mL
C[C@@H]1CC=C2C(=C1C=O)[C@@](C)(C=O)CC2(C)C,1 µg/mL,1 µg/mL,1 µg/mL,1 µg/mL,1 µg/mL,0.1 µg/mL
